Shown are actives, neighbours in structure and some others; about 3.7% of the full set was active somewhere.
EP2 antag – inhibitors of human EP2 prostaglandin E2 receptor; inhibition, % at 25 µM; 260,000 tested, 0.52% active; C6 glioma cells expressing human EP2, cAMP TR-FRET; cells stimulated with saturating PGE2; P43116;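 active = percent inhibition above 40 after rounding to a whole number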;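 also: rat C6 glioma host cells with rolipram phosphodiesterase inhibitor present; the protocol text gives 20 µM as final concentration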
OX1R antag-1 – OX1R (human) antagonism; 330,000 tested, 1.8% active; O43613; OX1R-expressing cells, FRET antagonist read-out; inhibition, % at 6.6 µM; in the data active = inhibition mostly above about 38%, no sharp cut-off; inactive = mostly below about 40%;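 also: 0% = agonist challenge alone and 100% = reference antagonist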
Target sequence (O43613 whole entry, looked up): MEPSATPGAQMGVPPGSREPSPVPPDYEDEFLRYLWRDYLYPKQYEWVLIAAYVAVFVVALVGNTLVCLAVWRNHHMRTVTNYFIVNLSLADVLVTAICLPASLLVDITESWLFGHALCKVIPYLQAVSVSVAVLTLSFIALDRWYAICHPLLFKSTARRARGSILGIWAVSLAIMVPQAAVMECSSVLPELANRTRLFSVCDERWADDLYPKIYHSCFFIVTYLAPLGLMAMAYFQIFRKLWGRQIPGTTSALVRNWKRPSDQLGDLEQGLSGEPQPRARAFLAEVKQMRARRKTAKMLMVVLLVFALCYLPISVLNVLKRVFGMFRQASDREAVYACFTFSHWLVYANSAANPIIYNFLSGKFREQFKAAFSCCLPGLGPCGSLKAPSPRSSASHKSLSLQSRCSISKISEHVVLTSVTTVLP
CHO parental Ca – counter-screen: ATP calcium response change in parental CHO cells; inhibition, % at 5.6 µM; parental CHO-K1, ATP-induced calcium, Fluo-8 fluorescence; 330,000 tested, 0.63% active;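 active = inhibition above that plate's mean sample inhibition plus 3 SD, cut at about 26% in these data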;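 also: 0% = ATP-challenged DMSO wells and 100% = DMSO wells without ATP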
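Test system: untransfected parental CHO cell line. Compound: one dose, 5.6 µM nominal. Detection: intracellular calcium via Fluo-8 no-wash fluorescent dye. Measure: % inhibition. Benchmarks: ATP-challenged DMSO wells low, unchallenged DMSO wells high.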
GPR7 antag – human neuropeptides B/W receptor 1 antagonism | AID 1861 | 290,000 tested, 1.1% active | GPR7-expressing cells, fluorescence antagonist assay | inhibition, % at 4.4 µM; in the data active = inhibition above about 16%, passing the limit was not always enough;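 also: cells stimulated with the agonist NPW; 0% = agonist with vehicle and 100% = vehicle without agonist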
EP2 mod – EP2 receptor (human) modulation. P43116. EP2-expressing cells, cAMP HTRF FRET, PGE2 co-stimulation. 260,000 tested, 0.83% active. AID 940. induction, % at 25 µM;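 active = compounds whose cAMP rise, as percent of the full-agonist control response, exceeds 60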;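 also: rat C6 glioma line stably carrying human EP2 under a CMV promoter; the protocol text gives 20 µM as final concentration; 100% = response of wells given 1 µM PGE2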
OX1R antag-2 – blocks the human orexin 1 receptor; inhibition, % at 5 µM; AID 434989; O43613; 330,000 tested, 0.43% active; CHO/OX1R cells, Fluo-8 calcium fluorescence, orexin A;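 active = inhibition above its plate's threshold, mean inhibition of all tested compounds on the plate plus 3 SD, cut at about 37% in these data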;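 also: 0% = orexin A challenge wells and 100% = SB-334867-A antagonist wells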
The depositor's hits bear a star; / = no result shown; ! = not active in a repeat.

SMILES | EP2 antag | OX1R antag-1 | CHO parental Ca | GPR7 antag | EP2 mod | OX1R antag-2
Cc1cc(Nc2ncc(Cl)cc2Cl)n(-c2ccccc2)n1 | 4 | -2 | -22 | -4 | 3 | -19
O[C@@H](c1cc([C@@]23C[C@H]4CC[C@@H]2C[C@H](C4)C3)nc2c(Cl)cc(Cl)cc12)[C@@H]1CCCCN1 | 77* | / | / | / | 19 | /
COCOc1ccc(C=O)c(O)c1 | 11 | 9 | -6 | / | / | -17
Cc1ccc(S(=O)(=O)n2ccc3c(OCCOCCSCC(NC(=O)OC(C)(C)C)C(=O)O)cccc32)cc1 (centres undefined) | / | 17 | -2 | 12 | / | 0
COc1ccc2c(c1)C=C(CN1CCC(CO)(CCc3ccccc3)CC1)CO2 | 17 | 8 | -6 | -6 | -95 | -27
CCn1c(=N)n(CC(O)c2ccccc2)c2ccccc21 (centres undefined) | 22 | 15 | -11 | -6 | -15 | -11
Cc1cc(C)cc(NC(=O)CN(C)S(=O)(=O)c2cccc3nsnc23)c1 | 10 | 38 | -16 | -7 | -51 | -21
O=C(CN1C(=O)NC(CCc2ccccc2)C1=O)NC1CC1 (centres undefined) | 8 | 7 | -7 | 24* | -5 | -1
Cc1cc(C)c(S(=O)(=O)N2CCCC2=O)cc1N(C)S(C)(=O)=O | / | / | / | -17 | / | /
Cn1ncc(S(=O)(=O)Cc2ccccc2)c(Cl)c1=O | 89* | 9 | -5 | -10 | -33 | -22
Cc1cc2n(n1)C(c1ccccc1)Nc1ccccc1-2 (centres undefined) | 8 | 14 | -12 | 2 | 64*! | -27
O=C(COC(=O)c1ccc([N+](=O)[O-])s1)c1ccc[nH]1 | / | 61* | -7 | / | / | 16
CCCN1CCC(=NNc2ccc(S(=O)(=O)N3CCOCC3)cc2[N+](=O)[O-])CC1 | 11 | 71* | -19 | -9 | -9 | -9
CCOC(=O)C1CCN(CC(=O)Nc2c(C(=O)OC)[nH]c3ccc(Cl)cc23)CC1 | 11 | 41 | -13 | 18* | -45 | -3
O=C(Nc1nc2ccccc2s1)c1ccc(F)cc1 | 19 | 25 | -19 | -10 | -29 | -23
CCc1nonc1NC(=O)COc1ccc(Cl)c(C)c1 | / | 15 | -9 | 0 | / | -62
COc1ccc(C(=S)N2CCN(c3cccc(Cl)c3)CC2)c(OC)c1 | 14 | 23 | -10 | 28* | -75 | 9
O=C(COC(=O)c1cnccn1)c1ccc([N+](=O)[O-])cc1 | 7 | 44* | -6 | -6 | -1 | -1
O=C(Cc1ccccc1)Nc1cccc(N2C(=O)C=CC2=O)c1 | 133* | 4 | -8 | -5 | -69 | -4
CCN(CC)S(=O)(=O)c1ccc(Cl)c(NC(=O)c2ccccc2C)c1 | 9 | 39 | -21 | -6 | 63* | -20
CC1=NN(c2ccccc2)C(=O)/C1=C/c1c(O)n(-c2ccc(F)c(Cl)c2)[nH]c1=O | 4 | 74* | -4 | -11 | -13 | 5
Cc1ccc(Nc2ncccc2C(N)=O)cc1[N+](=O)[O-] | 4 | 13 | 1 | -5 | -25 | -2
CC(C)CNC(=S)N1CCN(c2nc3ccccc3s2)CC1 | 9 | 14 | 72* | -6 | -87 | 11
Cc1sc2ncnc(NCc3cccs3)c2c1C | 8 | 28 | 36* | -11 | 15 | 3
CCn1c(CNc2cccc(Cl)c2)nnc1SCc1ccccc1 | -4 | 4 | -25 | 19* | -33 | -1
SMILES | EP2 antag | OX1R antag-1 | CHO parental Ca | GPR7 antag | EP2 mod | OX1R antag-2
CCOC(=O)Cc1cc(-c2ccccc2)nc2ccc3ccccc3c12 | / | 32 | -30 | -10 | 44 | -34
Cc1nnc(SCC(=O)Nc2ccc3c(c2)OCCO3)n1N | 10 | 19 | -3 | -7 | 8 | -20
COc1ccc2c(C(=O)CN3CCC(C)CC3)c[nH]c2c1 | 5 | 19 | -4 | 2 | -9 | -15
COc1ccc(N2CCN(c3oc(COc4ccccc4Cl)nc3C#N)CC2)cc1 | 3 | 11 | -6 | 16 | -7 | -17
Cc1ccccc1C1C(C#N)=C(N)NC(S)=C1C#N (centres undefined) | 14 | / | / | / | 71* | /
COc1ccc(C(=O)N2CCOC2CNC(=O)C(=O)NCc2ccccc2Cl)cc1 (centres undefined) | / | 25 | -27 | -13 | / | -20
COc1ccc(N(C)S(=O)(=O)c2cccc(C(=O)OCC(=O)NCc3ccccc3OC)c2)cc1 | 7 | 33 | 14 | 19* | -11 | 2
Cc1cc(NCCN2CCOCC2)c2ccc3ccccc3c2n1 | 7 | 5 | 0 | 6 | -63 | -1
O=C(Nc1nc2ccccc2s1)c1ccc(Cl)s1 | 15 | 43* | -12 | -14 | -16 | -8
COC(=O)c1sccc1NC(=O)c1ccc(C)s1 | 6 | 56* | -31 | -1 | 47 | -4
CCN(CC(=O)Nc1ccccc1-c1ccccc1)Cc1nc2ccccc2c(=O)[nH]1 | 2 | 67* | -24 | 8 | 0 | -10
Cc1ccc(C2(C)NC(=O)N(CC(=O)N(C)CC(=O)Nc3cccc(F)c3)C2=O)cc1 (centres undefined) | / | 3 | -3 | / | / | -6
COc1cc(NC(=O)CSc2nc(C3CC3)nc3ccccc23)cc(OC)c1 | 9 | 47* | -20 | -5 | -31 | -21
CN(CP(=O)(O)C(O)c1ccccc1)S(C)(=O)=O (centres undefined) | 10 | -7 | -6 | 6 | -1 | -1
O=C(CSc1nnc2ccccn12)Nc1ccc(N2CCOCC2)cc1 | / | 0 | -5 | / | / | -10
Oc1[nH]c2ccccc2c1C=Nc1ccc2c(c1)OCO2 | 18 | 59* | -11 | -12 | -16 | -3
CCN1C(=O)/C(=C\C=C2/Sc3cc(C)c(C)cc3N2CCO)SC1=S | 6 | / | / | / | -11 | /
O=C(N/N=C\c1cn(-c2ccccc2)nc1-c1ccccc1)c1ccc2c(c1)OCO2 | 5 | 77* | -15 | 1 | 6 | -5
CCCCn1c(N)c(N(CC)C(=O)CSCc2ccc(C)cc2)c(=O)[nH]c1=O | / | 25 | 1 | -10 | / | -15
CC(C)CN1C(=O)/C(=C(/C#N)C(=O)NC2CCCCC2)c2ccccc21 | 2 | 24 | -16 | 0 | -34 | -20
CN(C(=O)COc1ccccc1C(=O)NCCOc1ccccc1)c1ccccc1 | 90* | 80* | 92* | 9 | -67 | 78*
N#Cc1c(-c2ccccc2)c(-c2ccccc2)nn(CC(=O)NNC(=O)Nc2ccc(Cl)cc2)c1=O | 79* | 6 | -22 | -15 | 2 | -22
